Reference: PubChem BioAssay AID871 (The Scripps Research Institute Molecular Screening Center, 2007)
Out of some 190,000 compounds screened, about 1,800 (0.95%) were called active. The full list was thinned out, with actives kept by preference. Values without a mark were called inactive.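 How the source made its calls: active means activation above the screen-wide mean of compound activation plus 3 SD (cut at about 130% in these data); inactive means the rest.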

Test: enhancers of STAT3 transcriptional signaling – U3A cells, luciferase, luminescence, MLSCN library, primary screen (AID 871);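 further: 0% = background luminescence of wells with medium and substrate only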
Settings: IL-6 STAT3-luciferase reporter, at 5.6 µM, active compounds read high, 100% = signal with IL-6 EC80 alone
Procedure, shortened: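 Test system: human U3A cells carrying STAT3-luciferase construct; control set: IL-6-only wells as 100% reference; timing: compound pre-incubation 1 h before IL-6, then 6 h stimulation at 37 °C; also added: IL-6 stimulus at 33 ng/mL final; evaluation: % activation versus median of IL-6-stimulated wells; detection: reporter luminescence signal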

Row | Compound | activation (% of control)
1 | CC(=O)C1=C(C)NC2=C(C(=O)CC(C)(C)C2)C1C (centres undefined) | 97%
2 | CC(=O)Nc1ccc(S(=O)(=O)N2CCN(c3ccc([N+](=O)[O-])c(NCCN4CCOCC4)c3)CC2)cc1 | 104%
3 | Fc1ccc(CSc2nnc(-c3cc4c(s3)-c3ccccc3CC4)o2)cc1 | 117%
4 | CCCOc1ccccc1C1CC(=O)Nc2cc3c(cc21)OCO3 (centres undefined) | 66.4%
5 | Cc1cccc(Nc2nc3c(S(=O)(=O)c4ccccc4)nnn3c3ccccc23)c1C | 105%
6 | Cc1c(-c2ccccc2)n[nH]c1C(=O)N=Nc1c(O)[nH]c2ccccc12 | 84.5%
7 | S=c1[nH]nc(-c2cccs2)n1/N=C/c1cccs1 | 109%
8 | Cc1cc2oc(C(=O)Nc3c(C)n(C)n(-c4ccccc4)c3=O)c(C)c2cc1Cl | 96.5%
9 | COc1cc(C(=O)Nc2nccs2)cc(OC)c1OC | 81%
10 | Cc1ccc(OCC(=O)N/N=C\c2ccco2)c(C)c1 | 92.2%
11 | COc1cccc2sc(Nc3nc(C)c(C(C)=O)s3)nc12 | 108%
12 | O=C(C1CCN(C2CCN(Cc3cccc4c3OCO4)CC2)CC1)N1CCOCC1 | 108%
13 | O=[N+]([O-])c1ccc(N2CCN(S(=O)(=O)c3ccc4ccccc4c3)CC2)cc1NCc1ccco1 | 154% (active)
14 | COc1cccc2c1CCC(NC(C)=O)C2=O (centres undefined) | 104%
15 | Cc1cc(C)c(C#N)c(SCC(=O)Nc2ccccc2)n1 | 85.2%
16 | CN(C)S(=O)(=O)c1cccc(NC(=S)NCc2ccc3c(c2)OCO3)c1 | 95.2%
17 | CC(=O)Nc1cccc(NC(=O)c2c(-c3ccccc3)noc2C)c1 | 88.8%
18 | C/C(=C\c1ccco1)CN1CCC(N2CCC(C(=O)N3CCOCC3)CC2)CC1 | 110%
19 | Cc1cc(O)c(NC(=O)c2ccc(C)c([N+](=O)[O-])c2)cc1C | 134% (active)
20 | O=C(Cn1nnc2ccccc2c1=O)NCc1ccc(Cl)cc1 | 101%
21 | CCOC(=O)N1CCN(Cc2nc3ccc([N+](=O)[O-])cc3c(=O)n2-c2cccc(OC)c2)CC1 | 83.3%
22 | Oc1c(C=Nc2cccc3nsnc23)ccc2ccccc12 | 144% (active)
23 | Cc1ccc(S(=O)(=O)Nc2nc3ccccc3nc2N2CCc3ccccc3C2)cc1 | 147% (active)
24 | COc1ccc(/C=N/Nc2ncnc3sc4c(c23)CCCC4)cc1O | 147% (active)
25 | CCN1CCN(c2ccc(NC(=O)c3cnccn3)cc2)CC1 | 100%

Row | Compound | activation (% of control)
26 | Clc1ccc(-c2nc3ccccn3c2CN2CCSCC2)cc1 | 99.3%
27 | CCN(CC)CCn1c(/N=C/c2cc(Br)ccc2O)nc2ccccc21 | 133% (active)
28 | NNc1nc2c(Cl)cccc2s1 | 134% (active)
29 | Cc1nnc(SCc2cccc(Cl)c2)n(N)c1=O | 88.9%
30 | CC(=O)N1N=C(c2ccccc2)OC1c1cccnc1 (centres undefined) | 103%
31 | COC(=O)C(C)N=Cc1ccccc1 (centres undefined) | 102%
32 | CCOc1cc(N2CCOCC2)c(OCC)cc1NC(=O)c1cc(C)nc2ccccc12 | 93.6%
33 | COc1ccccc1NC(=O)CCCc1c[nH]c2ccccc12 | 88.8%
34 | CCOc1ccc2c(=O)c(-c3ccc4c(c3)OCCCO4)c(C)oc2c1 | 98.4%
35 | O=C(COc1ccccc1)Nc1ccc(N2CCN(C(=O)c3cccs3)CC2)cc1 | 93.1%
36 | O=C(O)c1ccccc1-c1ccccc1C(=O)Nc1nccs1 | 101%
37 | Cc1ccc(-c2cc(C(=O)N3CCc4ccccc4C3)no2)cc1 | 98.3%
38 | Cc1cccc(OP(=O)(Nc2c(C)n(C)n(-c3ccccc3)c2=O)Oc2cccc(C)c2)c1 | 98.3%
39 | COc1ccc(-c2cc(C(=O)NCc3ccco3)no2)cc1OC | 101%
40 | O=C(CSc1ncnc2scc(-c3ccccc3)c12)NCc1ccc2c(c1)OCO2 | 103%
41 | COc1ccccc1-c1nnc(SCC(=O)N2CC(C)CC(C)C2)o1 (centres undefined) | 138% (active)
42 | O=C(CN1CCN(c2ccc(Cl)cc2)CC1)NCc1cccs1 | 99%
43 | CCN(Cc1cc2cc(C)ccc2[nH]c1=O)S(=O)(=O)c1ccccc1 | 91.2%
44 | CN1CCN(CCCCOc2ccccc2-c2ccccc2)CC1 | 96.6%
45 | CC(C)(C)N(Cc1ccccc1)C(=O)COC(=O)CCc1c[nH]c2ccccc12 | 87.1%
46 | OC(COc1ccc2ccccc2c1)CN1CCOCC1 (centres undefined) | 159% (active)
47 | COc1ccc(C(CC(=O)c2ccccc2)S(=O)(=O)c2ccccc2)cc1 (centres undefined) | 110%
48 | CC(C)(C)C(=O)N(Cc1ccccc1)c1ccccn1 | 106%
49 | CCCC1OC23CCCCC2C(C#N)(C#N)C1(C#N)C(=N)O3 (centres undefined) | 104%
